The target of data set [1] is T1, Heat shock protein HSP90 (Homo sapiens) (UniProt P07900+P08238). Put plainly: Inhibition of Hsp90 in human MOLM13 cells assessed as Raf1 degradation at 1 uM after 24 hrs using horseradish peroxidase by Western blot analysis. It counts as cell-based. The note with it: MOLM-13. In short, it runs like this: (§1)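 MOLM-13 cells treated with derivatives at 1 μM for 24 h. Steady-state mFLT3 and Raf-1 levels read by Western blot, with β-actin as the loading control.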

Data set [2] addresses T1, Heat shock protein HSP90 (Homo sapiens). Put plainly: Inhibition of Hsp90 in human MOLM13 cells assessed as decrease in cell viability after 24 hrs using DAPI staining by flow cytometry analysis. The note with it: MOLM-13. It counts as cell-based. The method in brief:
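MOLM-13 cells exposed to derivatives at 1 μM, 37°C, 24 h. Viability scored by DAPI exclusion.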
For orientation: In flow cytometry, cells or beads pass a laser one at a time.

For data set [3] the target is unchanged. The data set can be described thus: Binding affinity to Hsp90 in human MOLM13 cells assessed as staining of live cells at 1 uM after 4 hrs using DAPI staining by flow cytometry analysis. It counts as cell-based. The note with it: MOLM-13. In short, it runs like this:
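MOLM-13 cells exposed to each fluorescent derivative at 1 μM, 37°C, 4 h. Binding to live cells (DAPI negative) read by flow cytometry as mean fluorescence intensity.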

The target of data set [4] is Receptor-type tyrosine-protein kinase FLT3 (Homo sapiens) (UniProt P36888). The data set can be described thus: Inhibition of Hsp90 in human MOLM13 cells assessed as FLT3 mutant degradation at 1 uM after 24 hrs using horseradish peroxidase by Western blot analysis. Type of data set: cell-based. The settings on record: MOLM-13. In short, it runs like this: as §1
(In general: A western blot detects proteins with antibodies after separation by electrophoresis.)

The test system of data set [5] is MV4-11. The data set can be described thus: Drug uptake in human MV4-11 cells assessed as intracellular localization at 1 uM after 24 hrs by DAPI staining based confocal fluorescence microscopy. It counts as ADME, cell-based. The note with it: mv4-11, 24 h. In short, it runs like this:
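MV4-11 cells given 1 μM probe at 37°C for 24 h, then fixed. Cells stained with Na⁺/K⁺-ATPase α1 antibody plus Alexa Fluor 568 secondary as the surface marker. DAPI used to mark non-viable cells. Imaged by confocal microscopy.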

In a further data set the test system is MOLM-13. Put plainly: Drug uptake in human MOLM13 cells assessed as CD45 staining of cells at 1 uM after 1 hr using 7-AAD staining by flow cytometry analysis. Type of data set: ADME, cell-based. The note with it: molm-13, 1 h.
Data set [6] deals with MV4-11. The data set can be described thus: Drug uptake in human MV4-11 cells assessed as CD45 staining of cells at 1 uM after 30 mins using 7-AAD staining by flow cytometry analysis. Type of data set: ADME, cell-based. The settings on record: mv4-11, 0.5 h.
Data set [7] can be described thus: Drug uptake in human lymphocytes assessed as CD45 staining of cells at 1 uM after 1 hr using 7-AAD staining by flow cytometry analysis. Type of data set: ADME, cell-based. The settings on record: lymphocyte.

Active and inactive are the calls of the source. The rule behind the calls is not given here.

Receptor-type tyrosine-protein kinase FLT3 (Homo sapiens), sequence (P36888 whole entry): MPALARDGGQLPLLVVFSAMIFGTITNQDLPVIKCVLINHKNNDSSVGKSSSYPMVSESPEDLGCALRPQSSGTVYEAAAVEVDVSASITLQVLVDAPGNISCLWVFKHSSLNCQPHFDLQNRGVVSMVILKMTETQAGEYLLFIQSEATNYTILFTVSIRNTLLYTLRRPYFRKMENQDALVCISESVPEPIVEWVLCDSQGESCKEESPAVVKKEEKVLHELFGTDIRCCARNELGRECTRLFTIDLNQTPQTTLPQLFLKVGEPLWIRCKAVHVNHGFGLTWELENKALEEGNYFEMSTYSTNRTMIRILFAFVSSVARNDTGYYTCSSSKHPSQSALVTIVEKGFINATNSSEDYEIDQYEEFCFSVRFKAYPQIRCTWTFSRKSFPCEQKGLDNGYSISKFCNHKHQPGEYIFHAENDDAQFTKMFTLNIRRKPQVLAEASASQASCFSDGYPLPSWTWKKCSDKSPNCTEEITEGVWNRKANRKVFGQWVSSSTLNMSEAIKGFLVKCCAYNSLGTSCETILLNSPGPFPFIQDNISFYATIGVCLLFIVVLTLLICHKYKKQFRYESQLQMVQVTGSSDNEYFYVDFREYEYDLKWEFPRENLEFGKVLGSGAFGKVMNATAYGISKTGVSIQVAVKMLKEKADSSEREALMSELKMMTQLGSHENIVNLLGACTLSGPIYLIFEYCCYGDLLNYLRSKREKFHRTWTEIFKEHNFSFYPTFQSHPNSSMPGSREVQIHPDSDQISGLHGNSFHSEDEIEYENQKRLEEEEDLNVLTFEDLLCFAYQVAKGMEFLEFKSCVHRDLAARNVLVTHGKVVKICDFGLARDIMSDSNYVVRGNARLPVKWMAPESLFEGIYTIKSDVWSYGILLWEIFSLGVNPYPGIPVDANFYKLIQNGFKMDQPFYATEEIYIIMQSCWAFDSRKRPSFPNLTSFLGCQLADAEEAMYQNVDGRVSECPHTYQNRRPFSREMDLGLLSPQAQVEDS

`Nc1ncnc2c1nc(Sc1cc3c(cc1I)OCO3)n2CCCNCCCCCCNc1ccc([N+](=O)[O-])c2nonc12`: the inhibition result in data set [1], in data set [2] and in data set [4] was “Active” each time. Moreover, the result in data set [3] was Active. The Drug uptake entry in the data set with MV4-11 [5] is listed as “Active”.
For `CC(C)N(CCCn1c(Sc2cc3c(cc2I)OCO3)nc2c(N)ncnc21)C(=S)Nc1ccc(-c2c3ccc(=O)cc-3oc3cc(O)ccc23)c(C(=O)O)c1`, the inhibition entry in data set [1], in data set [2] and in data set [4] was “Active” throughout. In data set [3], the result was Active. For the same molecule, the Drug uptake entry in the data set on MV4-11 [5] is “Active”; with MOLM-13 it was “Active”; in the data set with MV4-11 [6], “Active”; in data set [7], “Not Active”.

The values are drawn from ChEMBL document CHEMBL1909598, “Synthesis of purine-scaffold fluorescent probes for heat shock protein 90 with use in flow cytometry and fluorescence microscopy” (Bioorg Med Chem Lett, 2011).
